Data set [1] addresses CYP2E1 (Homo sapiens, UniProt P05181). As to the kind of experiment: CYP2E1 inhibition assay. It is filed as biochemical. As to conditions: for inhibition at 1 h: CYP2E1 baculosomes, pH 7.4, probe para-nitrophenol (p-NP); for inhibition at saturating substrate concentration: in words; for Inhibition type: p-NP 5-100 μmol/L, inhibitor 5-200 μmol/L, goodness-of-fit. In outline:
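p-NP hydroxylation by CYP2E1 baculosomes (2 pmol/μL) in 50 mmol/L potassium phosphate, pH 7.4. p-NP at 5–100 μmol/L (five levels) and inhibitor at 5–200 μmol/L (six levels). Pre-incubated 5 min at 37°C, then NADPH added (26 mmol/L) and run 1 h at 37°C. Stopped with TCA, neutralized with NaOH, absorbance read at 535 nm. Activity normalized to vehicle. IC50, Km/Vmax and Ki/inhibition type fitted by nonlinear regression; four replicates.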

Data set [2] concerns CYP2E1. The note with it: acetone-induced rat microsome; ref Brady et al. 1991; cited from earlier work.
Data set [3] in a line: Preliminary toxicity / cell death of DAS analogs. It is filed as cell-based. The note with it: 200 μmol/L, 6 days of treatment, unpublished.
Where [4] appears, read: K i, noncompetitive inhibition, mean ± SE, four replicates.
Setting [5] is: K i, uncompetitive inhibition, mean ± SE, four replicates.
The mark [6] stands for this setting: 100 μmol/L p-NP, mean ± SE, four replicates.
[7] abbreviates: competitive inhibition, mean ± SE, four replicates.

Read-outs that look alike come from different tables or passages of the source.

CYP2E1 (Homo sapiens, UniProt P05181), sequence (P05181 whole entry): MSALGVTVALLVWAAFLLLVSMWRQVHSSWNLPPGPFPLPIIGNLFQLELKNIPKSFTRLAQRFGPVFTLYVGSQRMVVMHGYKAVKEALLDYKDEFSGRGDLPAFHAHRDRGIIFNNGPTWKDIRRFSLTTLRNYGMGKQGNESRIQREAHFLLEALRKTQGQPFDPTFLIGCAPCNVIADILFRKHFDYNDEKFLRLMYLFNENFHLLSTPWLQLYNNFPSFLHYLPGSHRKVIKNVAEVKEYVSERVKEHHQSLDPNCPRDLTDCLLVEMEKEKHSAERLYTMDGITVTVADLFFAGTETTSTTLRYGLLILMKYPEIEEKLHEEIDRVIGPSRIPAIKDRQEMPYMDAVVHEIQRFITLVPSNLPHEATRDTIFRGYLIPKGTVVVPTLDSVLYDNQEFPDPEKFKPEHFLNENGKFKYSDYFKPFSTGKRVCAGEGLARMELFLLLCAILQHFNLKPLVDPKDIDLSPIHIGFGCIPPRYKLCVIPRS

On CYP2E1 [1], `C=CCOCCN` [2‐(prop‐2‐en‐1‐yloxy) ethan‐1‐amine] displayed an IC50 of 43.7 ± 1.4 µM and an inhibition at 1 h of 71%. The Ki on CYP2E1 [1] (setting [4]) stood at 34.1 ± 3.3 µM. This compound also had a Ki at CYP2E1 [1] (setting [5]) of 19.3 ± 2.3 µM.

Turning to `C=CCOCC(N)=O` [2‐prop‐2‐enoxyacetamide (PEXA), 2‐prop‐2‐enoxyacetamide], at CYP2E1 [1], the IC50 came out at 91.4 ± 1.6 µM and the inhibition at 1 h worked out at 20%. At CYP2E1 [1] (setting [4]), this compound gave an inhibitory constant (Ki) of 363 ± 64 µM. At CYP2E1 [1] (setting [5]), this compound registered a Ki of 246 ± 47 µM.

At CYP2E1 [1], `C=CCCCCN` [5‐hexen‐1‐amine (5, 1 HA), 5‐hexen‐1‐amine] yielded an IC50 of 74.7 ± 1.2 µM and an inhibition at 1 h of 75%. In addition, the inhibition constant Ki on CYP2E1 [1] (setting [4]) is around 10.5 µM. For the same compound, the Ki on CYP2E1 [1] (setting [5]) was around 7.3 µM.

Consider `C=CCSC` [Allyl methyl sulfide (AMS), allyl methyl sulfide], for which, at CYP2E1 [1], the “Maximal inhibition (%)” value is listed as 100%, the “inhibition at saturating substrate concentration” value is “complete inhibition” and the Inhibition type result was “Competitive”. Further, on CYP2E1 [1] (setting [6]), the IC50 is 11.4 ± 1.1 µM. At CYP2E1 [1] (100 μmol/L p-NP, mean ± SE, four replicates, listed as AMS), this compound registered a half-inhibitory concentration (IC50) of 11.4 ± 1.1 µM. The inhibition constant (Ki) at CYP2E1 [1] (setting [7]) came to 4.4 ± 0.9 µM.

Consider `C=CCSCC=C` [Diallyl sulfide (DAS), Diallyl sulfide, reference compound], for which, at CYP2E1 [1], half-maximal inhibition (IC50) was put at 17.3 ± 1.1 µM, the inhibition at 1 h was 97% and the Inhibition type result is given as “Competitive”. On CYP2E1 [1] (K i, competitive inhibition, mean ± SE, four replicates), this compound gave a Ki of 6.3 ± 1 µM. In addition, the Inhibition type result at CYP2E1 [1] (listed as DAS) is listed as “competitive inhibition kinetics”. Also, the Inhibition type entry with CYP2E1 [2] is “competitive inhibition”.

On to `c1ccsc1` [Thiophene (TP), thiophene], for which, at CYP2E1 [1], the “Maximal inhibition (%)” value worked out at 98%, the “inhibition at saturating substrate concentration” value is given as “complete inhibition” and the Inhibition type entry is “Competitive”. For the same compound, the half-inhibitory concentration (IC50) against CYP2E1 [1] (setting [6]) came to 19.4 ± 1.1 µM. Besides, at CYP2E1 [1] (setting [7]), the Ki was 7.7 ± 1.2 µM. For the same compound, the toxicity entry in data set [3] was “did not show any significant toxicities”.

The record behind these values is article PMC5625166 (Pharmacology Research & Perspectives, 2017).
